# Only some compounds are listed: those with a hit (about 11% of all), similar ones and a draw of the others.
# S1P3 ag = human S1P3 receptor agonists, primary screen, cell-based, primary and confirmation, NFAT-BLA reporter | Sphingosine 1-phosphate receptor 3 (Homo sapiens), Q99500 | S1P3 NFAT-BLA reporter cells, agonism, FRET ratio; relative to 1 µM S1P, basal subtracted | activation, % at 4.5 µM | 60,000 compounds, 0.1% hits | AID 373, 2006;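 active = activation above the screen-wide mean plus 3 SD, cut at about 4.5% in these data, passing the limit was not always enough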
#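 Benchmarks: high control 1 µM S1P / System: stable CHO line with human S1P3, Gα16, NFAT-BLA reporter / Dosing: single compound concentration, 4.5 µM final / Timing: 4 h compound at 37 °C, 2 h substrate at RT / Measured by: FRET β-lactamase substrate fluorescence, excitation 405 nm, 460/535 nm emission ratio, background-subtracted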
# D1 allo mod = D1 CRE-luciferase signal change, two-sided – cell-based, HEK293 D1, dopamine EC30, D1 allosteric modulator project, primary screen; dopamine EC30 potentiation; actives deviate in either direction; B-score at 10 µM; 58,000 compounds, 5.9% hits; AID 641, 2007;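 active = luminescence count or its row- and column-corrected plate score outside the 99.7% band of the plate's sample wells, on either side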
# S1P1 ag-PAM = S1P1 agonists and agonism potentiators, primary screen, cell-based, primary and confirmation screens, CRE-bla reporter | activation, % at 9.5 µM | S1P1 CRE-bla cells, forskolin, beta-lactamase FRET, potentiator mode; S1P1 agonist co-added at EC20, 2 nM; 100% = saturating reference agonist, 0% = basal | 56,000 compounds, 0.57% hits | AID 449, 2006;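 active = activation above a cutoff set at the mean activation of all tested compounds plus 3 SD, cut at about 54% in these data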;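 also: forskolin at 4 µM as EC80 and the EC20 agonist is SEW2871; 100% = SEW2871 at its EC100 plus forskolin at EC80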
# Target sequence (P21453 whole entry, looked up): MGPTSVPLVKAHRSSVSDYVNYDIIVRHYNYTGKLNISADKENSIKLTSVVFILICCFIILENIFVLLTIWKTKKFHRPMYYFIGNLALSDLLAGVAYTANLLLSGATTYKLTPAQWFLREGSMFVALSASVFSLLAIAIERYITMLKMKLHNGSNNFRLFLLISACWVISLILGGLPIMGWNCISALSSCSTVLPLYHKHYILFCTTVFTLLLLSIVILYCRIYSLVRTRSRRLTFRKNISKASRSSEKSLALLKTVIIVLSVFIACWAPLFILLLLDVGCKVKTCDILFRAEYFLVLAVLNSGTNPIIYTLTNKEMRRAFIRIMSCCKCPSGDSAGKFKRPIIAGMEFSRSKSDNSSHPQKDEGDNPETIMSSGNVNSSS
# M1 antag = antagonists of rat M1 muscarinic receptor | Muscarinic acetylcholine receptor M1 (Rattus norvegicus), P08482 | AID 628, 2007 | B-score at 10 µM | 64,000 compounds, 3.4% hits | CHO-M1 cells, Fluo-4 calcium, ACh EC80 antagonist mode; stronger effect = lower value;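 active = calcium fluorescence response, raw or row-and-column corrected B-score, differing from the plate sample mean either way at a set confidence level, mostly lower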
# M1 ag = M1 muscarinic receptor agonists, primary screen, CHO-M1 cells, Fluo-4 calcium, agonist mode; 64,000 compounds, 3% hits; B-score at 10 µM; Muscarinic acetylcholine receptor M1; AID 626, 2007; Fluo-4 calcium fluorescence; stronger effect = higher value;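 active = fluorescence rise, raw or as B-score row- and column-corrected plate score, outside the 99.7% band of its plate's samples, either direction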
# D1 mod confirm = D1 receptor positive allosteric modulators, retest, confirmation, cell-based, HEK293 D1, CRE-luciferase, duplicate. shares compounds with D1 allo mod. dopamine EC30 potentiation; stronger effect = higher value. 2,200 compounds, 88% hits. luminescence at 10 µM;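 active = luminescence in either of two replicates above the same-plate mean plus 3 SD of the low-dose dopamine control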
# D1 ag no DA = D1 receptor agonism without dopamine, confirmation, mechanism study for D1 allosteric modulator project, cell-based, HEK293 D1, CRE-luciferase, secondary assay 1 | shares compounds with D1 allo mod | luminescence, no dopamine; stronger effect = higher value | luminescence at 10 µM | 1,900 compounds, 0.8% hits; in the data active = luminescence above about 3900
# Isoprot counter = counter-screen for D1 modulators: isoproterenol response in HEK293 cells; shares compounds with D1 allo mod; HEK293 D1 CRE-luciferase, isoproterenol EC30 counter-screen; calls only at 10 µM; 2,200 compounds, 63% hits;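 active = luminescence in either replicate above plate mean of wells with a partly effective reference agonist dose plus 3 SD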;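 also: isoproterenol raises cAMP through native beta-adrenoceptor Gs so signal bypasses D1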
# Active calls of the source: *; i = inactive; . = not tested or not shown; + = active, no number.
SMILES,S1P3 ag,D1 allo mod,S1P1 ag-PAM,M1 antag,M1 ag,D1 mod confirm,D1 ag no DA,Isoprot counter
CN1C(=O)C(O)(C2COC(C)(C)CC2=O)c2cc(Br)ccc21 (stereo not given),-1,-0.2,24,-0.49,0.14,.,.,.
COc1cc2c(cc1OC)-c1cc(OCc3cccnc3)nc(=O)n1CC2,0,19*,-19,-2.4,0.15,25704*,2128,+
O=C(Nc1ccc(S(=O)(=O)N2CCc3ccccc3C2)cc1)C1CCCO1 (stereo not given),-1,0.3,50,-0.049,-0.1,.,.,.
Cc1ccc(NC(=O)COC(=O)c2ccn(C)n2)cc1,0,.,-14,0.63,-1.3,.,.,.
CCCc1cc(C(=O)Nc2sc(C(C)=O)c(C)c2C(=O)OCC)no1,-1,6.5*,-38,0.43,0.66,7336*,1520,i
Cc1ccc(Nc2nnc(SCc3cc(=O)n4ccsc4n3)s2)c(C)c1,0,2.6*,-45,-0.28,-1.5,6736*,1632,i
CC(=O)N1CCN=C1SCc1cccc(C(F)(F)F)c1,0,4.9*,0,0.65,0.17,10200*,1640,+
COc1nc(N2CCOCC2)nc(-n2cccc2)n1,0,17*,-28,0.56,-0.33,12956*,1432,+
O=C(COc1ccccc1)Nc1ccc(S(=O)(=O)NCc2ccco2)cc1,-1,0.95,-19,-0.52,1.1,.,.,.
CC(C)Cn1c(SCC#N)nc2ccccc2c1=O,.,8.6*,.,.,.,15244*,1668,+
O=C(CSc1nnc(-c2cccnc2)n1Cc1ccco1)N1CCc2ccccc21,-1,.,26,-0.079,0.12,.,.,.
Nc1nnc(-c2cn(-c3ccccc3)nc2-c2ccccc2)o1,1,3*,0,-1.9,0.99,15252*,1756,+
Fc1cc(Br)ccc1Nc1nc2ccccc2n2nnnc12,-1,3.1*,-29,-0.51,0.0032,10956*,1572,i
CCOC(=O)CSC1=C(C#N)C(c2ccccc2Cl)C(C(=O)OC)C(=O)N1 (stereo not given),-1,-0.57,.,-1.3,0.061,.,.,.
C=C(C)CSc1nc2c(c(=O)[nH]c(=O)n2C)n1CCC(C)C,-1,11*,-38,0.024,1,22496*,1732,+
CN(CC(=O)Nc1nc2ccccc2s1)S(=O)(=O)c1ccccc1,0,-0.57,9,-0.97,-0.38,.,.,.
c1ccc(-c2nc3ccccc3c3nncn23)cc1,1,7.2*,0,0.71,-0.22,7952*,1508,i
Cc1ccc(C(=O)N2CCCC(c3nc4c(nnn4Cc4ccccc4)c(=O)[nH]3)C2)cc1 (stereo not given),-1,3.4*,15,0.065,0.12,9432*,.,+
CCCCN1CN(S(=O)(=O)c2cccs2)c2nc3ccccc3nc21,-1,8.4*,6,0.98,0.4,13480*,1328,+
COc1ccc(C)cc1N(C(=O)CNC(=O)c1ccco1)C(C(=O)NC1CCCC1)c1cccnc1 (stereo not given),-1,-0.04,18,0.14,-0.054,.,.,.
c1cn2cc(-c3ccc4c(c3)OCO4)nc2s1,.,-3.6,.,0.15,0.44,.,.,.
N#CCSc1nc2sc3c(c2c(=O)n1C1CCCCC1)CCCC3,1,.,-8,0.19,0.11,.,.,.
COc1ccc(-c2c3c(=O)n(C)c(=O)n(C)c3cn2-c2cc(OC)ccc2OC)cc1,-1,6*,-4,-1.6,-0.97,8244*,1200,+
CCSc1oc(-c2ccco2)nc1S(=O)(=O)c1ccc(F)cc1,.,4.6*,.,-0.53,0.75,11820*,1660,i
COc1cc(C2C(C#N)=C(N)Oc3n[nH]c(-c4ccncc4)c32)cc(OC)c1OC (stereo not given),0,0.76,-5,2,-1.3,.,.,.
SMILES,S1P3 ag,D1 allo mod,S1P1 ag-PAM,M1 antag,M1 ag,D1 mod confirm,D1 ag no DA,Isoprot counter
Cc1sc2nc(CN3CCOCC3)nc(Oc3ccc(NC(=O)c4ccco4)cc3)c2c1C,0,0.78,-15,-0.11,-0.25,.,.,.
Cc1ccc2c(c1C)NC(C(=O)O)C1CC=CC21 (stereo not given),-1,-0.66,-24,-0.066,-0.61,.,.,.
C=CCNc1nc2ccccc2nc1NS(=O)(=O)c1cccs1,1,6.9*,3,0.34,-0.11,11704*,.,+
Cc1ccc(-c2csc3nc(C)n(-n4c(C)ccc4C)c(=O)c23)o1,0,0.52,-31,-0.69,0.17,.,.,.
CC(=O)c1ccc(OCC(O)CN2CCN(Cc3ccccc3)CC2)cc1 (stereo not given),0,-0.53,-18,0.0054,1.3,.,.,.
CCNc1nc(NCC)nc(OCCNS(=O)(=O)c2cc(C)ccc2C)n1,.,-0.83,.,-1.7,-1.4,.,.,.
COC(=O)c1cc(Br)c(=O)n(Cc2cccnc2)c1,-5,0.13,-5,-0.01,-0.0085,.,.,.
COC(=O)CN(c1ccccn1)S(=O)(=O)c1ccccc1,0,5.2*,-22,0.75,-0.68,5664,1588,i
COc1ccc(CN(Cc2cccnc2)S(=O)(=O)c2ccc(-n3cnnn3)c(C)c2)cc1OC,-1,3.7*,8,-0.37,-0.04,7956*,1480,i
COc1cc2c(cc1OC)CN(C(=O)CSc1n[nH]c(N)n1)CC2,-1,13*,.,-0.31,0.59,16292*,1488,+
Cc1cc(C)nc(SCc2ccc3nonc3c2)n1,0,1,-20,-0.032,0.6,.,.,.
CC(C)(C)n1ncc2c(=O)n(CC(=O)N3CCN(c4ccccc4)CC3)cnc21,1,0.4,-14,-0.44,-0.87,.,.,.
COC(=O)C(C)Sc1nnc2n(-c3cccc(C)c3)c(=O)c3c4c(sc3n12)CCCC4 (stereo not given),-1,9.3*,-2,-0.34,-1.2,16844*,1688,+
CC(=O)OC(C(=O)NCc1ccco1)c1ccncc1 (stereo not given),-1,-1,-8,0.52,0.5,.,.,.
N#Cc1cn(CC(=O)NCc2cccnc2)c2ccccc12,-1,-0.67,-15,-0.007,0.27,.,.,.
COC(=O)c1c(-c2ccccc2)csc1NC(=O)c1ccco1,1,4.9*,14,0.61,-0.44,6288*,1440,i
